# Reference: the RNAGym collection of RNA variant scans (doi:10.1126/science.aae0568)
# This sample holds only a part of the variants without activity.
# B1: tRNA (parent)
# chain: GUUCCGUUGGCGUAAUGGUAACGCGUCUCCCUCCUAAGGAGAAGACUGCGGGUUCGAGUCCCGUACGGAACG
# Variants of: B1
# Assay: yeast fitness relative to wild type (ratio to wild type); higher = fitter; tRNA-Arg(CCU), competitive growth, 37 C, YPD
# Method in brief: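 A pool of Saccharomyces cerevisiae strains, each with a tRNA-Arg(CCU) gene variant at the native genomic locus, was competed in YPD at 37°C for 24 hours across six parallel replicates. The variants had been chemically synthesised at a 3% per-site mutation rate over 69 sites, and gene amplicons before and after competition were read by 100-nucleotide paired-end sequencing. Darwinian fitness relative to wild type rested on changes in genotype frequencies. Genotypes required ≥ 100 starting reads, and estimates < 0.5 were set to 0.5.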
row,Variant,yeast fitness
1,GAUCCGUUGGCGUAAUGGUAACGCGUUUCCCUCCUAAGGAGAAGACUGCGGGUUCGAGUCCCGUACGGAACG [U2A C27U],0.982
2,GUUCCGUUGGCGUAUGGGUAACGCGUCUCCCUCCUAAGGAGAAGACUGCGGGUUAGCGCCCCGUACGGAACG [A15U U16G C55A A57C U59C],≤ 0.5
3,GUUCCGUAGGCAUAAUGGUAACGCGUCUCCCUUCUAGGGAGAAGACUGCGGGUUCGAGUCCAGUACGGAACG [U8A G12A C33U A37G C62A],≤ 0.5
4,GUUCCGUUAGCGUAAUGGCAACGCGUCUCCCUCCUAAGGAGAAGACUGGGGGUUCGAGUCCCGUACGGAACG [G9A U19C C49G],0.634
5,GUUCCGUUGGCGUAAUGGUAACGCGUCUCCCUCCUAAAGGGAAGACUGCGGGUUCGAGUCCCGUACGGAACG [G38A A40G],0.82
6,GUUCCGUUGGGGUAAUGGAAAGGCGUCUCCCUCCUAAGGAGAAGACUGCGGGUUCGAGACCCGUACGGAACG [C11G U19A C22G U59A],≤ 0.5
7,GUUCCGUUGGCGUAAUGGUAACGCAUUUCCCUCCUUAGGAGAAGACUGCGGGUUCGAGUCCCGUACGGAACG [G25A C27U A36U],0.53
8,GUUCCGUUGGCGUAAUGGUAACGCGUCUCCCUCCUCAAGAGAAGACUGCGGGUCCGAAUCCCGUACGGAACG [A36C G38A U54C G58A],≤ 0.5
9,GUUCCGUUGGCGUAAUGGUAACGCGUCUCCCUCCUACGGAAAAGACUGCGGGUUCGAGUCCCGUACGGAACG [A37C G41A],1.01
10,GUUCCAUUGGCCUAACGGUAUCGCGUCUCCCUCCUAAGGAGAAGACUGCGGGUUCGAGUCCCGUAUGGAACG [G6A G12C U16C A21U C66U],0.571
11,GUUCCGUUGGGGUAAUGGUAACGCGUAUCCCUCCUAAAGAGAAGACUGCGGGUUGGAGUCCCGUACGGAACG [C11G C27A G38A C55G],≤ 0.5
12,GUUCCGUUGGCGUAAUGGUAACGCGUCUCCCUCCUGAGGAGAAGACUGCGGGUUCGAAUCCCGUACGGAACG [A36G G58A],0.898
13,GUUCCGUUGGCGUAAUGGUAACGCGCCUCCCUCCUAUGGAGAAGACUGCGGGUUCGGGUCCCGUACGGAACG [U26C A37U A57G],0.658
14,GUACCGUUGGCGUAAUGGUACCGCGUCUCCCUCCUAAGGAGAAGACUGGGGGUUCGAGUCCCGUACGGAACG [U3A A21C C49G],≤ 0.5
15,GUUCCGAUGGCGUAAUGGUAACGCGUCUGCCUCCUCAGGAGAAGACUGCGGGUUCGAGUCCCGUACAGAACG [U7A C29G A36C G67A],≤ 0.5
16,GUUCCGUGGGCGUAAUGGUAACGCGUCUCCCUCCUAAGGAGAAGAGUGCGGGUUCGUGUCCCGUACGGAACG [U8G C46G A57U],≤ 0.5
17,GUUCCGUUGGCGUUAUGGUAACGCGUCUCCCUCCUAAGGAGAAGACUUCGGGUUCGAGUCCCGUACGGAACG [A14U G48U],0.567
18,GUUCCGUUGGCGUAAUGGUAACGCGUCUCCCUCCUGAGGAGAAGACUGCGGGUUCGAGUUCCGUACGGAUCG [A36G C60U A70U],≤ 0.5
19,GUUCCGUUCGCGUAAUGGUAAGGCGUCUCCCUGCUAAGGAGAAGACUGCGGGUUCGAGUCCCCUACGGAGCG [G9C C22G C33G G63C A70G],0.6

row,Variant,yeast fitness
1,GUUCCGUUGGCGUAAUGGUAACGAGUCUCCCUCCUAAGGAGAAGACUGCGGGUACGAGUCCCGUACGGAACG [C24A U54A],0.634
2,GUUCUGUUGGCGUAAUGGUAACGCGUGUCCGUCCUAAGGAGAAGACUGCGGGUUCGAGUCCCGUACGGAACG [C5U C27G C31G],0.679
3,GUACCGUAGGCGUAAUGGUAACGCGUCUCCGUCCUAAGGCGAAGACUGCGGGUUCGACUCCAGUACGAAACG [U3A U8A C31G A40C G58C C62A G68A],≤ 0.5
4,GUUCCGUUGGCGUAAUGGUAAGGCGUCUCCCUCCUAAGGAGAAGACUGCGGGUUCGAGUCUCGUACGAAACG [C22G C61U G68A],≤ 0.5
5,GUUUCAUUGGCGUAAUGGUAACGCGUCUCCCUCCUAAGGAGAAGACUGCGGGUUCGAGUCACGUACGGAACG [C4U G6A C61A],≤ 0.5
6,GUUCCGUUGGCGUAAUGGUAACGCGUCUCCCUCCUAAGGAGAACACUGCGGGUUCAAGUCCCGUACGGAACG [G44C G56A],0.795
7,GUUCUGUUGGCGUACUGGUAACGCGUCUCCCUCCUUAGGAGAAGACUGCGGGUUCGAGUCCCGUCCGGAACG [C5U A15C A36U A65C],≤ 0.5
8,GUUCCGUUAGCAUAAUGGUAACGCGUCUCGCCCCUAAGGAGAAGACUGCAGGUUCGAGUCCCGUACGGAACG [G9A G12A C30G U32C G50A],0.554
9,GUUCCGUUGGCGUAAUGGUAACGCGUCUCCCUCCUAAGGAGAAGACUGCGGGUUCGAGUGCCAUUUGGAACG [C60G G63A A65U C66U],≤ 0.5
10,GUUCCGUUGGCGUAAUAGUAACGCGUCUCCCUCGUAAGGAGAAGACUGCGGGUUCGAGUCCCGUUCGGAACG [G17A C34G A65U],≤ 0.5
11,GUUCCGUUGGCGUAAUGGUAACGCGUCUCCCUUCUAAGGAGAAGACUGCGGGUUUGAGUUCCGUACGGAACG [C33U C55U C60U],≤ 0.5
12,GUUCCGUUGGCGUAACGGUAGCGCGUCUCCCUCCUAAGGGGAAGACUGCGGGUUCGCGUCCCGUACGGAACG [U16C A21G A40G A57C],≤ 0.5
13,GUUCCGUUGGCGUAAUGGUAACGCGUCUCUCUCCUAAGGAGAAGACUGCGGGUUCGAGUCACGUACGGAACG [C30U C61A],0.648
14,GUUCCGUUGGCGUAAUGGUAACGCCUCUUCCUUCUAAGGGGAAGACUGCGGAUUCGAGCCCCGUUCGGAACG [G25C C29U C33U A40G G52A U59C A65U],≤ 0.5
15,GCUCCGUUGGCGUAAUGGUAACGUGUCUUACUCCUAAGGAGAAGACUGCGGGUUCGAGUCCCGUACGGUACG [U2C C24U C29U C30A A69U],≤ 0.5
16,GUUUCGUUGGCGUAAUGGUAAGGCGUCUCCCUCCUAAGGAGAAGACUGCGGGUUCGAGUCCCGUACGGAACG [C4U C22G],0.943
17,GUUCCGUUGGCGCAAUGGUUACGCGUCUCCCUCCUAAGGAGAAGACUGCGGGUUCGAGUCCUGUACGGAACG [U13C A20U C62U],0.731
18,GUUCCGUUGGCGUAAUGGUAAAGCGUCUCCCGCCUAUGGAGAAGACUGCGGGUUCGAGUCCCGUACGGAACG [C22A U32G A37U],≤ 0.5
19,GUUCCGUGGGCGUAAUGGUAACGCGUCUCCUUCCUAGGGAGAAGACUGCGGGUAAGAGUCCCGUACGGAACG [U8G C31U A37G U54A C55A],≤ 0.5
